Laboratory results published in publication PMC2193282 (The Journal of Experimental Medicine, 2000).

Test system: epidermal Langerhans cells
Assay: Langerhans cell migration assay
Assay type: in vivo, BALB/c mice
Conditions: 24 h after topical application of 0.5% DNFB on ear (Fig. 5 A)
Method in brief: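 Ears were harvested 24 h later. Epidermal sheets were separated (0.5 M ammonium thiocyanate, 20 min, 37°C), acetone-fixed and stained with FITC anti-IA mAb 2G9. IA+ cells were counted at ×400 in 10 fields/sample; 5–15 mice/group.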

O=[N+]([O-])c1ccc(F)c([N+](=O)[O-])c1 [DNFB, dinitrofluorobenzene]
reduction of epidermal Langerhans cell density: ~35%
